From ChEMBL document CHEMBL1759994, “The discovery and synthesis of potent zwitterionic inhibitors of renin” (Bioorg Med Chem Lett, 2011)
pIC50, pKi: −log10 of the molar value.

What was measured:
[1] = biological target: Voltage-gated inwardly rectifying potassium channel KCNH2 (Homo sapiens, UniProt Q12809); test: Binding affinity to human ERG
Liver [2] = test: Metabolic stability in Sprague-Dawley rat liver S9 fraction assessed as conversion to (1R,2R)-2-((3-(((3R,4S)-N-cyclopropyl-4-(4-(2-(2,6-dichloro-4-methylphenoxy)ethoxy)phenyl)piperidine-3-carboxamido)methyl)-5-(3-methoxypropyl)phenoxy)methyl)cyclopropanecarboxylic acid after 20 mins; format: ADME, subcellular; conditions: s9, 20 min
Method in brief: (§1)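 Prodrugs were incubated for 20 min in rat or human whole blood, or in rat or human liver S9 fraction (n = 2). The read-out was % conversion to the parent carboxylic acid.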

Blood [3] = test: Metabolic stability in Sprague-Dawley rat whole blood assessed as conversion to (1R,2R)-2-((3-(((3R,4S)-N-cyclopropyl-4-(4-(2-(2,6-dichloro-4-methylphenoxy)ethoxy)phenyl)piperidine-3-carboxamido)methyl)-5-(3-methoxypropyl)phenoxy)methyl)cyclopropanecarboxylic acid after 20 mins; format: ADME, tissue-based; method in brief: as §1
Blood [4] = test: Metabolic stability in human whole blood assessed as conversion to (1R,2R)-2-((3-(((3R,4S)-N-cyclopropyl-4-(4-(2-(2,6-dichloro-4-methylphenoxy)ethoxy)phenyl)piperidine-3-carboxamido)methyl)-5-(3-methoxypropyl)phenoxy)methyl)cyclopropanecarboxylic acid after 20 mins; format: ADME, tissue-based; method in brief: as §1
[5] = AUC (0 to 24 hrs) in Sprague-Dawley rat at 20 mg/kg, po as 0.5% methocel suspension; format: ADME, organism-based; design: time < 24 hr, dose 20 mg/kg, route oral; conditions: plasma
Liver [6] = test: Metabolic stability in human liver S9 fraction assessed as conversion to (1R,2R)-2-((3-(((3R,4S)-N-cyclopropyl-4-(4-(2-(2,6-dichloro-4-methylphenoxy)ethoxy)phenyl)piperidine-3-carboxamido)methyl)-5-(3-methoxypropyl)phenoxy)methyl)cyclopropanecarboxylic acid after 20 mins; format: ADME, subcellular; conditions: s9, 20 min; method in brief: as §1
[7] = AUC (0 to 24 hrs) in Sprague-Dawley rat at 30 mg/kg, po as 0.5% methocel suspension; format: ADME, organism-based; design: time < 24 hr, dose 30 mg/kg, route oral; conditions: plasma
[8] = Clearance in Sprague-Dawley rat at 30 mg/kg, po in 0.5% methocel and 3 to 5 mg/kg, iv in 60% PEG 200; conditions: in vivo
[9] = Oral bioavailability in Sprague-Dawley rat at 30 mg/kg as 0.5% methocel suspension; format: ADME, organism-based; conditions: in vivo
Renin [10] = biological target: T1, Renin (Homo sapiens, UniProt P00797); test: Inhibition of human recombinant renin in PBS buffer using tetradecapeptide at pH 7.4
T1 sequence (P00797 whole entry): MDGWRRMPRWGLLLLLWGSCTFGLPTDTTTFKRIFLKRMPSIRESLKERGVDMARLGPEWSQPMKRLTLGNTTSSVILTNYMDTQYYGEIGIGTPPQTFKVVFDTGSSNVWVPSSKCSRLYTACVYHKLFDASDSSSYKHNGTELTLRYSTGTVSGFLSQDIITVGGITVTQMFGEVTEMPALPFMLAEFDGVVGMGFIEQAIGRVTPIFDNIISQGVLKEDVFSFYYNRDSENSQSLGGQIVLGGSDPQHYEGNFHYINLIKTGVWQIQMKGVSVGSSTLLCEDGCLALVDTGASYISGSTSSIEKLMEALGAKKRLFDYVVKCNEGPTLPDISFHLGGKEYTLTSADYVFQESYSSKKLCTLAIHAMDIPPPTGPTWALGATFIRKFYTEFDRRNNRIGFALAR

Cytochrome P450 3A4 [11] = biological target: T2, Cytochrome P450 3A4 (Homo sapiens, UniProt P08684); test: Inhibition of human CYP3A4 in human liver microsomes assessed as formation of 6beta-hydroxy-testosterone using testosterone as substrate by high throughput mass spectrometry in absence of NADPH; format: ADME, Microsome
T2 sequence (P08684 whole entry): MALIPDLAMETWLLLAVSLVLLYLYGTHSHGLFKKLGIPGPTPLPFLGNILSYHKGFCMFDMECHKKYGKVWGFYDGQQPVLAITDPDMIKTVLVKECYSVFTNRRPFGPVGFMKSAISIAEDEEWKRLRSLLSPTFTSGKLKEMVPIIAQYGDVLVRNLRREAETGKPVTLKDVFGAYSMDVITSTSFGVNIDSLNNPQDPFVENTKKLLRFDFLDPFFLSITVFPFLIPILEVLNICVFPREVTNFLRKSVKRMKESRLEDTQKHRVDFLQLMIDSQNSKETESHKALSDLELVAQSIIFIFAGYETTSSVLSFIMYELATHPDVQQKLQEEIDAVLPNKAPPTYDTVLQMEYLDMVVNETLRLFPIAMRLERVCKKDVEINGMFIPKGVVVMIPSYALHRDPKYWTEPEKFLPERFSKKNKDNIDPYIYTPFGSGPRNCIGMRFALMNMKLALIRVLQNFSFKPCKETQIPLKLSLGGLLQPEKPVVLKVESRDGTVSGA

Cytochrome P450 3A4 [12] = biological target: T2, Cytochrome P450 3A4; test: Inhibition of human CYP3A4 in human liver microsomes assessed as formation of 6beta-hydroxy-testosterone using testosterone as substrate by high throughput mass spectrometry preincubated for 30 mins in presence of NADPH; format: ADME, Microsome
Renin [13] = biological target: T1, Renin; test: Inhibition of human recombinant renin in human citreated-plasma

Voltage-gated inwardly rectifying potassium channel KCNH2, sequence (Q12809 whole entry): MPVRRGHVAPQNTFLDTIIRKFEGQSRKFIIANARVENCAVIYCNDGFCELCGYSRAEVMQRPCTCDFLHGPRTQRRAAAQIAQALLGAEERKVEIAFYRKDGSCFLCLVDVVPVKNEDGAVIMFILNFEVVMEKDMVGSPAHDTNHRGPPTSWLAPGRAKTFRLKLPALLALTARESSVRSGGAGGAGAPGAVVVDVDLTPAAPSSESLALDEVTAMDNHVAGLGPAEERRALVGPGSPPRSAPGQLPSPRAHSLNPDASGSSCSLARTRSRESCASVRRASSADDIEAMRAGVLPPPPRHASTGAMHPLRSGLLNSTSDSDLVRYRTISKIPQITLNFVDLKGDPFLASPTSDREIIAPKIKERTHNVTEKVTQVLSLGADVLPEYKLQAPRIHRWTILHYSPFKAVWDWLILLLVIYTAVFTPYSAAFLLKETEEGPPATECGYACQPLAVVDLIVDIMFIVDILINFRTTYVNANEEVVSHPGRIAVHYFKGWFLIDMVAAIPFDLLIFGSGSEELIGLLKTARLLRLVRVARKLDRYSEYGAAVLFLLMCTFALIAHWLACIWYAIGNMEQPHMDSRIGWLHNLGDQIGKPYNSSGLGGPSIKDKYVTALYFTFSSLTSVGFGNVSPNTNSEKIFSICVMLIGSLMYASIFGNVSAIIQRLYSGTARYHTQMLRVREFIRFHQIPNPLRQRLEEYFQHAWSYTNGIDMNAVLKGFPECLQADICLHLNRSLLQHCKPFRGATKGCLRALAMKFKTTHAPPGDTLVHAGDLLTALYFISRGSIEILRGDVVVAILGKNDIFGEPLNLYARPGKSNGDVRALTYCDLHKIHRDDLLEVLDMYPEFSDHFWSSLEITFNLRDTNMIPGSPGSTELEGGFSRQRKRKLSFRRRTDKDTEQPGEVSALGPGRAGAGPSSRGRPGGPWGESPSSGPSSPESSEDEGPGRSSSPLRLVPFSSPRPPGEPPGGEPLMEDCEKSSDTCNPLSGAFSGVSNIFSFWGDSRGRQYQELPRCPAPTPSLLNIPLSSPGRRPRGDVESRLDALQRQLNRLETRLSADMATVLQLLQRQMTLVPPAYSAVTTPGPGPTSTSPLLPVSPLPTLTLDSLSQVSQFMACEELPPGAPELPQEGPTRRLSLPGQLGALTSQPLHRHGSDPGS

Row | Activity (Liver [2]) [%] | Activity (Blood [3]) [%] | Activity (Blood [4]) [%] | AUC(0-t) at 24 h [5] [µM·h] | Activity (Liver [6]) [%] | AUC(0-t) at 24 h [7] [µM·h] | clearance [8] [mL/min/kg] | bioavailability [9] [%] | pIC50 (Renin [10]) | pIC50 (Cytochrome P450 3A4 [11]) | pIC50 (Cytochrome P450 3A4 [12]) | pIC50 (Renin [13]) | Structure (SMILES) | pKi [1]
1 | 98 | 93 | 11 | 0.2 | 99 | – | – | – | – | – | – | – | COCCCc1cc(CN(C(=O)[C@H]2CN(C(=O)OCc3oc(=O)oc3C)CC[C@@H]2c2ccc(OCCOc3c(Cl)cc(C)cc3Cl)cc2)C2CC2)cc(OC[C@H]2C[C@@H]2C(=O)O)c1 | 5.43
2 | – | – | – | – | – | 0.2 | 49 | 2 | 10.40 | < 4.30 | < 4.30 | – | COCCCc1cc(CN(C(=O)[C@H]2CNCC[C@@H]2c2ccc(OCCOc3c(Cl)cc(C)cc3Cl)cc2)C2CC2)cc(OCC2(CC(=O)O)CC2)c1 | 6.00
3 | – | – | – | – | – | 1.1 | 44 | 9 | 10.22 | < 4.30 | < 4.30 | 7.53 | COCCCc1cc(CN(C(=O)[C@H]2CNCC[C@@H]2c2ccc(OCCOc3c(Cl)cc(C)cc3Cl)cc2)C2CC2)cc(OCC(C)(C)C(=O)O)c1 | 6.22
4 | – | – | – | – | – | 2.1 | 43 | 13 | 10.70 | < 4.30 | < 4.30 | 8.05 | COCCCc1cc(CN(C(=O)[C@H]2CNCC[C@@H]2c2ccc(OCCOc3c(Cl)cc(C)cc3Cl)cc2)C2CC2)cc(OCCC(C)(C)C(=O)O)c1 | 6.40
5 | – | – | – | – | – | 16 | 9.7 | 22 | 11.00 | < 4.30 | < 4.30 | 8.21 | COCCCc1cc(CN(C(=O)[C@H]2CNCC[C@@H]2c2ccc(OCCOc3c(Cl)cc(C)cc3Cl)cc2)C2CC2)cc(OCCCC(C)(C)C(=O)O)c1 | 6.70
6 | – | – | – | – | – | 6.1 | 29 | 26 | – | < 4.30 | < 4.30 | – | CCC(CC)(CCOc1cc(CCCOC)cc(CN(C(=O)[C@H]2CNCC[C@@H]2c2ccc(OCCOc3c(Cl)cc(C)cc3Cl)cc2)C2CC2)c1)C(=O)O | 6.40
7 | – | – | – | – | – | 3.3 | 27 | 15 | 11.00 | < 4.30 | < 4.30 | 7.91 | COCCCc1cc(CN(C(=O)[C@H]2CNCC[C@@H]2c2ccc(OCCOc3c(Cl)cc(C)cc3Cl)cc2)C2CC2)cc(OCCC2(C(=O)O)CCCC2)c1 | 6.30
8 | – | – | – | – | – | 1.2 | 23 | 3 | 10.22 | < 4.30 | < 4.30 | 8.68 | COCCCc1cc(CN(C(=O)[C@H]2CNCC[C@@H]2c2ccc(OCCOc3c(Cl)cc(C)cc3Cl)cc2)C2CC2)cc(OCC[C@](C)(OC)C(=O)O)c1 | 5.64
9 | – | – | – | – | – | – | 26 | 0 | 11.00 | < 4.30 | < 4.30 | 8.68 | COCCCc1cc(CN(C(=O)[C@H]2CNCC[C@@H]2c2ccc(OCCOc3c(Cl)cc(C)cc3Cl)cc2)C2CC2)cc(OC[C@H]2C[C@@H]2C(=O)NS(C)(=O)=O)c1 | 6.30
10 | – | – | – | – | – | – | 46 | 0 | – | < 4.30 | < 4.30 | 8.28 | COCCCc1cc(CN(C(=O)[C@H]2CNCC[C@@H]2c2ccc(OCCOc3c(Cl)cc(C)cc3Cl)cc2)C2CC2)cc(OCC2(Cc3nn[nH]n3)CC2)c1 | 6.30
